Laboratory results from ChEMBL document CHEMBL3244246, “2-Substituted derivatives of 9-alpha-D-arabinofuranosyladenine and 9-alpha-D-arabinofuranosyl-8-azaadenine” (J Med Chem, 1977).
Activity calls are given as the source filed them. The rule behind the calls is not given here.

Tests used:
[1] = system: Human rhinovirus 1A; assay: Antiviral activity against Human rhinovirus 1A 2060 infected in human KB cells assessed as inhibition of virus-induced cytopathogenicity measured at 4 days post-virus infection by Microtest 2 plate based microscopic analysis; format: functional, organism-based
Procedure, shortened: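 Rhinovirus in KB cells under BME with 5% fetal bovine serum, challenged at 32 CCID50 per well alongside compound. Seven half-log concentrations spanning cytotoxic to noncytotoxic, triplicate. Cell, virus and drug-cytotoxicity controls included. Plates sealed, held at 33 °C. Cpe reduction examined microscopically after 4 days; virus rating (VR) computed from cpe inhibition and cytotoxicity.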

[2] = system: Respiratory syncytial virus; assay: Antiviral activity against Respiratory syncytial virus Long infected in human Hep2 cells assessed as inhibition of virus-induced cytopathogenicity measured at 4 days post-virus infection by Microtest 2 plate based microscopic analysis; format: functional, organism-based; conditions: HEp-2
Procedure, shortened: (§1)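 Cells pregrown in microplates in BME (double vitamins/amino acids, 5% FBS). Medium replaced with compound-containing medium plus virus giving 32 CCID50 per well. Seven concentrations, half-log steps from cytotoxic to noncytotoxic, in triplicate. Cell, virus and cytotoxicity controls run alongside. Incubated 37 °C; cpe reduction judged microscopically at 4 days. Virus rating (VR) derived from cpe inhibition and cytotoxicity.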

[3] = system: Cytomegalovirus; assay: Antiviral activity against Cytomegalovirus AD 169 infected in human WI-38 cells assessed as inhibition of virus-induced cytopathogenicity measured at 7 days post-virus infection by […] microscopic analysis; format: functional, organism-based
Procedure, shortened: (§2)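 Diploid human embryonic lung fibroblasts, 7-day-old monolayers in tubes, MEM plus 2% fetal bovine serum. Compound added in fresh medium (triplicate), then ~32 CCID50 virus per culture. Incubated 37 °C; medium replaced with fresh drug-containing medium at 48 h and again 48 h later. Cytotoxicity, virus and cell controls included. Cpe scored microscopically at day 7; virus rating (VR) calculated from cpe inhibition and drug cytotoxicity.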

[4] = system: Human alphaherpesvirus 3; assay: Antiviral activity against Varicella zoster virus Ellen infected in human WI-38 cells assessed as inhibition of virus-induced cytopathogenicity measured at 7 days post-virus infection by […] microscopic analysis; format: functional, organism-based; procedure, shortened: as §2
[5] = system: Human adenovirus 2; assay: Antiviral activity against Human adenovirus 2 Adenoid-6 infected in human KB cells assessed as inhibition of virus-induced cytopathogenicity measured at 4 days post-virus infection by Microtest 2 plate based microscopic analysis; format: functional, organism-based; procedure, shortened: as §1
[6] = system: Human alphaherpesvirus 1; assay: Antiviral activity against Herpes simplex virus 1 HF infected in human Hep2 cells assessed as inhibition of virus-induced cytopathogenicity measured at 4 days post-virus infection by Microtest 2 plate based microscopic analysis; format: functional, organism-based; conditions: HEp-2; procedure, shortened: as §1
[7] = Virus rating for antiviral activity against Herpes simplex virus 1 HF infected in human Hep2 cells assessed as inhibition of virus-induced cytopathic effect taking into account cytotoxicity against human Hep2 cells

COc1nc(N)c2ncn([C@H]3O[C@H](CO)[C@@H](O)[C@@H]3O)c2n1
inhibition [1]: inactive | inhibition [2]: inactive | inhibition [3]: inactive | inhibition [4]: inactive | inhibition [5]: inactive | inhibition [6]: inactive

CSc1nc(N)c2ncn([C@H]3O[C@H](CO)[C@@H](O)[C@@H]3O)c2n1
inhibition [1]: inactive | inhibition [2]: inactive | inhibition [3]: inactive | inhibition [4]: inactive | inhibition [5]: inactive | inhibition [6]: inactive

CSc1nc(N)c2nnn([C@H]3O[C@H](CO)[C@@H](O)[C@@H]3O)c2n1
inhibition [1]: inactive | inhibition [2]: inactive | inhibition [3]: inactive | inhibition [4]: inactive | inhibition [5]: inactive | inhibition [6]: inactive

Nc1ncnc2c1ncn2[C@H]1O[C@H](CO)[C@@H](O)[C@@H]1O
virus rating [7]: 0.6

CS(=O)(=O)c1nc(N)c2nnn([C@H]3O[C@H](CO)[C@@H](O)[C@@H]3O)c2n1
inhibition [1]: inactive | inhibition [2]: inactive | inhibition [3]: inactive | inhibition [4]: inactive | inhibition [5]: inactive | inhibition [6]: inactive

NNc1nc(N)c2nnn([C@H]3O[C@H](CO)[C@@H](O)[C@@H]3O)c2n1
inhibition [1]: inactive | inhibition [2]: inactive | inhibition [3]: inactive | inhibition [4]: inactive | inhibition [5]: inactive | inhibition [6]: inactive

NNc1nc(N)c2ncn([C@H]3O[C@H](CO)[C@@H](O)[C@@H]3O)c2n1
inhibition [1]: inactive | inhibition [2]: inactive | inhibition [3]: inactive | inhibition [4]: inactive | inhibition [5]: inactive | inhibition [6]: inactive

Nc1ncnc2c1nnn2[C@H]1O[C@H](CO)[C@@H](O)[C@@H]1O
virus rating [7]: 1

COc1nc(N)c2nnn([C@H]3O[C@H](CO)[C@@H](O)[C@@H]3O)c2n1
inhibition [1]: inactive | inhibition [2]: inactive | inhibition [3]: inactive | inhibition [4]: inactive | inhibition [5]: inactive | inhibition [6]: inactive

[N-]=[N+]=Nc1nc(N)c2nnn([C@H]3O[C@H](CO)[C@@H](O)[C@@H]3O)c2n1
inhibition [1]: inactive | inhibition [2]: inactive | inhibition [3]: inactive | inhibition [4]: inactive | inhibition [5]: inactive | inhibition [6]: inactive
